In ChEMBL document CHEMBL1921704, “Discovery of N-aryl-2-acylindole human glucagon receptor antagonists” (Bioorg Med Chem Lett, 2011):
Active and inactive are the calls of the source. The rule behind the calls is not given here.

Tests used:
[1] = tested on: Mus musculus; assay: Antidiabetic activity in human glucagon receptor transgenic mouse assessed as inhibition of glucagon-induced glucose excursion at 3 mg/kg, po administered 60 mins after glucagon challenge by glucometry; assay type: functional, organism-based; parameters: dose 3 mg/kg; details: in the assay text read “60 mins before glucagon challenge” for “60 mins after glucagon challenge”
Outline: (§1)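 Oral dosing to mice expressing human glucagon receptor, followed 60 min later by IP glucagon injection. Read-out was the glucagon-induced blood glucose excursion.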

[2] = tested on: Liver; assay: Protein binding in Sprague-Dawley rat liver at 20 mg/kg, po after 2 to 24 hrs; assay type: ADME, organism-based; parameters: dose 20 mg/kg, route oral; details: in vivo
Outline: (§2)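 Radiolabelled analog given orally at 20 mg/kg to Sprague-Dawley rats. Irreversible binding to plasma and liver proteins measured at 2, 6 and 24 h post dose.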

[3] = target: T1, Gastric inhibitory polypeptide receptor (Homo sapiens, UniProt P48546); assay: Antagonist activity at human GIP receptor assessed as inhibition of cAMP production; assay type: functional
T1 sequence (P48546 whole entry): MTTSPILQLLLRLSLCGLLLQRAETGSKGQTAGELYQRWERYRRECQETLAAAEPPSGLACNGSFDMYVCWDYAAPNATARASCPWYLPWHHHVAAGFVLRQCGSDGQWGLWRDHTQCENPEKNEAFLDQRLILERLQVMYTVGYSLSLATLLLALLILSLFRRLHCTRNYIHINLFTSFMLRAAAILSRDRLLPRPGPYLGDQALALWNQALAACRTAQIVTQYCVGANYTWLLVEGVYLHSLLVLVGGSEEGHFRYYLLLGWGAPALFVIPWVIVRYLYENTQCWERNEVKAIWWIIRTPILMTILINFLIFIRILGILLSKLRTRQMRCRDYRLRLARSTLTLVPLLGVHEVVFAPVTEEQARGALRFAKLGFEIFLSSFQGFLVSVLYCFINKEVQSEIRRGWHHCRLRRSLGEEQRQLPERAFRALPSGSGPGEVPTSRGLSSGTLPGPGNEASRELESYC

[4] = tested on: Liver microsomes; assay: Protein binding in human liver microsomes at 10 uM after 60 mins; assay type: ADME, Microsome; details: 1 h
Outline: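 Tritium-labelled analog incubated with human and rat liver microsomes for 60 min at 37 °C, then irreversible protein binding measured.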

[5] = target: Cytochrome P450 2D6 (Homo sapiens, UniProt P10635); assay: Inhibition of CYP2D6; assay type: ADME
Sequence of Cytochrome P450 2D6 (P10635 whole entry): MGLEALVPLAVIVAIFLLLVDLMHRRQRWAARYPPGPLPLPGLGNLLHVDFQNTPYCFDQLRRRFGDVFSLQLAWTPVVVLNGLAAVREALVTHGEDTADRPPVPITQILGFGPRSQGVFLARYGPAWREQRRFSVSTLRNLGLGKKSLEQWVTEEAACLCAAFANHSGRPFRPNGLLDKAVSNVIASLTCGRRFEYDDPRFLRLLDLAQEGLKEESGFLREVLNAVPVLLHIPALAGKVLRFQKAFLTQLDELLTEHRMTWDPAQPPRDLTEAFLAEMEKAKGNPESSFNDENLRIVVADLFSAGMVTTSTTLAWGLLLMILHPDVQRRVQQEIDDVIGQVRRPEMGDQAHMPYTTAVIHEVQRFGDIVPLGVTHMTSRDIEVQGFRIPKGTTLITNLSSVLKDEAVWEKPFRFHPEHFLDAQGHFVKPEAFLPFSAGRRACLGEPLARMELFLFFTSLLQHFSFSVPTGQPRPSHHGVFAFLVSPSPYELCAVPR

[6] = Volume of distribution in dog at 0.5 mg/kg, iv and 2 mg/kg, po; assay type: ADME, organism-based, Canis lupus familiaris; details: in vivo
[7] = tested on: Mus musculus; assay: Antidiabetic activity in human glucagon receptor transgenic ob/ob mouse hyperglycemic model assessed as reduction in ambient glucose level at 1 mg/kg, po over 6 hrs period; assay type: functional, organism-based; parameters: dose 1 mg/kg
Outline: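 Model was transgenic ob/ob/hGCGR diabetic mice. Ambient glucose was followed over 6 h after a single oral dose.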

[8] = tested on: Canis familiaris; assay: Dose normalised AUC in dog at 2 mg/kg, po; assay type: ADME, organism-based, Canis lupus familiaris; parameters: dose 2 mg/kg, route oral; details: in vivo
[9] = Half life in rat at 1 mg/kg, iv and 2 mg/kg, po; assay type: ADME, organism-based; details: in vivo
Outline: (§3)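 Rat PK with dosing at 1 mg/kg IV and 2 mg/kg PO, vehicle DMSO/water/PEG400 15:35:55. Parameters were plasma clearance, Vd, t1/2, dose-normalised PO AUC and Cmax, and %F.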

[10] = Chemical stability of the compound in 1:1 mixtures of dioxane and buffered solutions at pH 2 to pH 10 assessed as racemization at 40 degree celsius after 24 hrs by chiral HPLC analysis; assay type: physicochemical; details: buffer, pH 2, 24 h
[11] = Oral bioavailability in dog at 2 mg/kg; assay type: ADME, organism-based, Canis lupus familiaris; details: in vivo
[12] = Oral bioavailability in rat at 2 mg/kg; assay type: ADME, organism-based; details: in vivo; outline: as §3
[13] = tested on: Canis familiaris; assay: Dose normalised Cmax in dog at 0.5 mg/kg, iv and 2 mg/kg, po; assay type: ADME, organism-based, Canis lupus familiaris; details: in vivo
[14] = tested on: Plasma; assay: Protein binding in Sprague-Dawley rat plasma at 20 mg/kg, po after 2 to 24 hrs; assay type: ADME, organism-based; parameters: dose 20 mg/kg, route oral; details: in vivo; outline: as §2
[15] = Half life in dog at 0.5 mg/kg, iv and 2 mg/kg, po; assay type: ADME, organism-based, Canis lupus familiaris; details: in vivo
[16] = tested on: Rattus norvegicus; assay: Dose normalised AUC in rat at 2 mg/kg, po; assay type: ADME, organism-based; parameters: dose 2 mg/kg, route oral; details: in vivo; outline: as §3
[17] = target: Cytochrome P450 3A4 (Homo sapiens, UniProt P08684); assay: Inhibition of CYP3A4; assay type: ADME
Sequence of Cytochrome P450 3A4 (P08684 whole entry): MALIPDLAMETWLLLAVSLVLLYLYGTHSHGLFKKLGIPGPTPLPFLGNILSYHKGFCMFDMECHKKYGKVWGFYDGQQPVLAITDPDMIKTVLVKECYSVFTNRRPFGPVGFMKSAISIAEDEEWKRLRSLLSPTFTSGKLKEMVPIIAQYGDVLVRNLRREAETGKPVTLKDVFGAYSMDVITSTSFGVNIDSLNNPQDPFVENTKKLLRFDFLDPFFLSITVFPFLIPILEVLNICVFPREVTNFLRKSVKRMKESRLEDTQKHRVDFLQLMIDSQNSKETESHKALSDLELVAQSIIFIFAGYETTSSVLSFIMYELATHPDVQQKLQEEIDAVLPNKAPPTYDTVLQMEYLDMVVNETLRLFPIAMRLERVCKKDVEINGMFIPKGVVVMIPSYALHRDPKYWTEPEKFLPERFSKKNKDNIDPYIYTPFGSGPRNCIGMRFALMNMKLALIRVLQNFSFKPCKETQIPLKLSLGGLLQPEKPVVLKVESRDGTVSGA

[18] = Plasma clearance in dog at 0.5 mg/kg, iv and 2 mg/kg, po; assay type: ADME, organism-based, Canis lupus familiaris
[19] = tested on: Rattus norvegicus; assay: Dose normalised Cmax in rat at 1 mg/kg, iv and 2 mg/kg, po; assay type: ADME, organism-based; details: in vivo; outline: as §3
[20] = target: T2, Glucagon receptor (Homo sapiens, UniProt P47871); assay: Displacement of [125I]-glucagon from human glucagon receptor expressed in CHO cells after 4 to 12 hrs by scintillation proximity assay; assay type: cell-based
T2 sequence (P47871 whole entry): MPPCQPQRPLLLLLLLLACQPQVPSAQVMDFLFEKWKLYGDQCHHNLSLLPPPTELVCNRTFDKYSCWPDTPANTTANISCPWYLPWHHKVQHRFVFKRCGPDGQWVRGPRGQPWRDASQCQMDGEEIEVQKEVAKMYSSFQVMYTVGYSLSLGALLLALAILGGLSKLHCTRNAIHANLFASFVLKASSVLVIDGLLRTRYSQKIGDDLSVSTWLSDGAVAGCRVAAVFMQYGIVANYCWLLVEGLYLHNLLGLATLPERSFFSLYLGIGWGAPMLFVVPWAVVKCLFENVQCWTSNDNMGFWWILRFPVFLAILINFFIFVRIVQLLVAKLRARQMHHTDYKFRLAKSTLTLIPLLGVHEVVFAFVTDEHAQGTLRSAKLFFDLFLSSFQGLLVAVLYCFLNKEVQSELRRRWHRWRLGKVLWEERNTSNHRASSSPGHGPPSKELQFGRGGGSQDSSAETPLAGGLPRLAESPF
Outline: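 Scintillation proximity assay on membranes from CHO cells expressing hGCGR, measuring inhibition of ¹²⁵I-labelled glucagon binding. IC50 reported as the average rounded to two significant figures, with standard error of the mean when more than one measurement was made.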

[21] = tested on: Mus musculus; assay: Antidiabetic activity in human glucagon receptor transgenic mouse assessed as inhibition of glucagon-induced glucose excursion at 30 mg/kg, po administered 60 mins after glucagon challenge by glucometry; assay type: functional, organism-based; parameters: dose 30 mg/kg; details: in the assay text read “60 mins before glucagon challenge” for “60 mins after glucagon challenge”; outline: as §1
[22] = target: Cytochrome P450 2C9 (Homo sapiens, UniProt P11712); assay: Inhibition of CYP2C9; assay type: ADME
Sequence of Cytochrome P450 2C9 (P11712 whole entry): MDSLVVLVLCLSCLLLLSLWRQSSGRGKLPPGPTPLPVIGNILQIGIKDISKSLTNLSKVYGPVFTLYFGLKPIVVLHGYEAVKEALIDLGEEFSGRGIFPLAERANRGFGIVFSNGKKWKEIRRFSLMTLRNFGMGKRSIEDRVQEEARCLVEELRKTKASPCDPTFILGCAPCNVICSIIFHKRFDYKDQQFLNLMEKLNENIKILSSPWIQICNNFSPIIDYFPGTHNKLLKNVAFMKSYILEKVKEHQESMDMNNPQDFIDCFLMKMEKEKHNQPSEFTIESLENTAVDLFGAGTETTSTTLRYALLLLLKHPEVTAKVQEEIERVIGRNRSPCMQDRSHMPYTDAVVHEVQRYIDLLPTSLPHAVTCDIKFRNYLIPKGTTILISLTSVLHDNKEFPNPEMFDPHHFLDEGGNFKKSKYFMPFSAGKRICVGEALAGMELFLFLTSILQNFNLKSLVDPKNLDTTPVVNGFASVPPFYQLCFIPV

[23] = Plasma clearance in rat at 1 mg/kg, iv and 2 mg/kg, po; assay type: ADME, organism-based; outline: as §3
[24] = tested on: Rattus norvegicus; assay: Stability of the compound in bile duct cannulated rat assessed as racemization at 2 mg/kg, iv by chiral HPLC analysis; assay type: ADME, organism-based; parameters: dose 2 mg/kg, route intravenous; details: in vivo
Outline: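 Radiolabelled compound given IV at 2 mg/kg to bile-duct-cannulated rats. Excreted parent compound analysed by chiral HPLC for racemization.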

[25] = target: Glucagon-like peptide 1 receptor (Homo sapiens, UniProt P43220); assay: Antagonist activity at human GLP1 receptor assessed as inhibition of cAMP production; assay type: functional
Sequence of Glucagon-like peptide 1 receptor (P43220 whole entry): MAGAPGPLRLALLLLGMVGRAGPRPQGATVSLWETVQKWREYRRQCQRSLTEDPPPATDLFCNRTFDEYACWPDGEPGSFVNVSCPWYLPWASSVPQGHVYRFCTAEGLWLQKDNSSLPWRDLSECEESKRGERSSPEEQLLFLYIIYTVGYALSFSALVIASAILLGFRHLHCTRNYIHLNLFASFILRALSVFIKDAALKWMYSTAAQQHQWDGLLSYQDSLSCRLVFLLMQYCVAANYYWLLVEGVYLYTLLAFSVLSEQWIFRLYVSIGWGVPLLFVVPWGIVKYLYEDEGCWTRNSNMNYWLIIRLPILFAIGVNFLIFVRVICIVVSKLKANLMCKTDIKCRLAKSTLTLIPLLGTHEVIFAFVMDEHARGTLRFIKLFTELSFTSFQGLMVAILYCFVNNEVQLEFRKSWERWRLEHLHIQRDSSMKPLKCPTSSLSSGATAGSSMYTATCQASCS

[26] = target: T2, Glucagon receptor; assay: Antagonist activity at human glucagon receptor expressed in CHO cells assessed as inhibition of forskolin/glucagon-induced cAMP production preincubated for 30 mins before glucagon challenge measured after 30 mins using [125I]-cAMP by liquid scintillation counting; assay type: functional, cell-based
Outline: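 Glucagon-induced cAMP production measured in CHO cells transfected with hGCGR. IC50 reported as the average rounded to two significant figures, with SEM when measured more than once.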

[27] = tested on: Rattus norvegicus; assay: Toxicity in rat assessed as tolerability at 100 mg/kg/day after 8 days; assay type: organism-based; details: in vivo, 192 h
[28] = tested on: Mus musculus; assay: Antidiabetic activity in human glucagon receptor transgenic mouse assessed as inhibition of glucagon-induced glucose excursion at 10 mg/kg, po administered 60 mins after glucagon challenge by glucometry; assay type: functional, organism-based; parameters: dose 10 mg/kg; details: in the assay text read “60 mins before glucagon challenge” for “60 mins after glucagon challenge”; outline: as §1
[29] = tested on: Liver microsomes; assay: Stability of the compound in human liver microsomes assessed as racemization at 10 uM after 60 mins by chiral HPLC analysis; assay type: ADME, Microsome; details: 1 h
[30] = Volume of distribution in rat at 1 mg/kg, iv and 2 mg/kg, po; assay type: ADME, organism-based; details: in vivo; outline: as §3

For `CCCCC[C@@H](Cc1ccc(C(=O)NCCC(=O)O)cc1)C(=O)c1cc2cc(Cl)ccc2n1-c1cccc(C(F)(F)F)c1`, which Activity [1] is on record?
Its Activity is “Active”.

What about the PB [2] of the same compound?
The PB was “Not Active”.

And the IC50 [3]?
Its IC50 is 1400 nM.

And the PB [4]?
The PB was “Not Active”.

What about the IC50 [5] of the same compound?
The IC50 was > 11000 nM.

And the Vd [6]?
Its Vd is 0.32 L/kg.

What about the Activity [7] of the same compound?
The Activity was “Active”.

And the AUC/dose [8]?
Its AUC/dose is 4.2 µM·h.

What about the half-life [9] of the same compound?
Its half-life is 1.9 h.

And the Stability [10]?
The Stability was “Stable”.

What about the bioavailability [11] of the same compound?
Its bioavailability is 60%.

And the bioavailability [12]?
Its bioavailability is 33%.

What about the Cmax/dose [13] of the same compound?
The Cmax/dose was 840 nM.

And the PPB [14]?
Its PPB is “Not Active”.

What about the half-life [15] of the same compound?
The half-life was 2.7 h.

What about the AUC/dose [16] of the same compound?
The AUC/dose was 1.46 µM·h.

And the IC50 [17]?
Its IC50 is > 11000 nM.

And the clearance [18]?
Its clearance is 3.8 mL/min/kg.

And the Cmax/dose [19]?
The Cmax/dose was 330 nM.

What about the IC50 [20] of the same compound?
The IC50 was 10 nM.

And the Activity [21]?
The Activity was “Active”.

What about the IC50 [22] of the same compound?
The IC50 was > 11000 nM.

And the clearance [23]?
Its clearance is 6.8 mL/min/kg.

And the Stability [24]?
Its Stability is “Stable”.

What about the IC50 [25] of the same compound?
Its IC50 is > 10000 nM.

And the IC50 [26]?
Its IC50 is 12 nM.

And the Activity [27]?
Its Activity is “Non-toxic”.

What about the Activity [28] of the same compound?
The Activity was “Active”.

And the Stability [29]?
Its Stability is “Stable”.

What about the Vd [30] of the same compound?
The Vd was 0.98 L/kg.
